STEP inh = STEP (human) phosphatase inhibition; inhibition, % at 20 µM; 0.25% of 360,000 active; P54829; AID 588621; recombinant STEP, OMFP fluorogenic substrate, fluorescence;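 active = inhibition at 20 µM, scaled per plate between control wells, above about 37%, limit read from the data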
Target sequence (P54829 whole entry, looked up): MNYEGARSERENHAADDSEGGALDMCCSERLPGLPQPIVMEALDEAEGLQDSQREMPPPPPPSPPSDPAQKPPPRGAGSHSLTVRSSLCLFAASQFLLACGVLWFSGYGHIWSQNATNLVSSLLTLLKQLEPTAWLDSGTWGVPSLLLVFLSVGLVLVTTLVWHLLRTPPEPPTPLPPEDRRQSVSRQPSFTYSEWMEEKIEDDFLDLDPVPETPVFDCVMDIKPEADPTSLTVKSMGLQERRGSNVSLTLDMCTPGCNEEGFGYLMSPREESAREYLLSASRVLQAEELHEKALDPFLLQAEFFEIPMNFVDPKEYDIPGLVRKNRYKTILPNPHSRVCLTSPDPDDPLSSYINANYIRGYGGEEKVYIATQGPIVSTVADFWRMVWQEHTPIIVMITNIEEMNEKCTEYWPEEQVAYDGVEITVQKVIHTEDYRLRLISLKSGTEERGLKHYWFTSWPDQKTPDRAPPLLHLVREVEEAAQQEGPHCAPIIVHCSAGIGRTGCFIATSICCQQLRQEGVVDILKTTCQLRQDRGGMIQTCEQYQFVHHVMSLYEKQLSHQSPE
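System: STEP phosphatase, cell-free reaction; Buffer or medium: Bis-Tris pH 6.0 buffer with DTT, detergent; Incubation: 20 min at room temperature, dark; Measured by: fluorescence, 480/540 nm.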
NadD block = inhibitors of Staphylococcus aureus NadD; 0.78% of 360,000 active; inhibition, % at 20 µM; purified NadD enzyme, colorimetric absorbance read-out; in the data active = inhibition above about 26%
SUMO1 PPI mod = modulators of human SUMO1-mediated protein-protein interactions | AID 602429 | P63165 | inhibition, % at 20 µM | SUMO1 binding to a labelled peptide, TR-FRET, 1 h | 0.33% of 360,000 active; in the data active = inhibition above about 37%
Target sequence (P63165 whole entry, looked up): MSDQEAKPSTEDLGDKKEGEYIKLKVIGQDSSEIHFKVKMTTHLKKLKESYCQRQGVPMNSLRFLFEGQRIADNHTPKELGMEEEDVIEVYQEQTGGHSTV
DNMT1 inh = DNMT1 (human) enzyme inhibition | P26358 | DNMT1 molecular beacon, Hinp1I cleavage, fluorescence | inhibition (reported as % activation of signal), % at 10 µM | 0.83% of 360,000 active | AID 588458; in the data active = inhibition above about 50%
LMPTP inh = LMPTP (human) inhibition | AID 651560 | recombinant LMPTP-A, OMFP fluorogenic substrate, fluorescence intensity | inhibition, % at 20 µM | 0.22% of 360,000 active;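 active = compounds that cut the enzyme signal by at least half of the control window in the single-dose screen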
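Buffer or medium: Bis-Tris pH 6.0, DTT, detergent; Assay system: LMPTP-A enzyme; Quantity: 0.625 nM enzyme; Detection: endpoint fluorescence intensity; Times: 50 min dark incubation at room temperature; Controls: substrate-only low control, DMSO enzyme-plus-substrate high control; Doses: single 20 µM dose; Read-out: percent inhibition versus substrate-only and uninhibited controls; Reagent: 400 µM OMFP.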
Scp1 inh = Scp-1 (human) phosphatase inhibition; Q9GZU7; Recombinant Scp1, phosphopeptide, malachite green phosphate absorbance; inhibition, % at 20 µM; 0.88% of 340,000 active;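 active = inhibition above about 50% at 20 µM, limit read from the data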
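Material – SCP-1 phosphatase catalytic domain, residues 76-261 · Buffer or medium – Acidic Tris acetate buffer with magnesium and detergent · Also added – Phospho 17-mer peptide substrate · Compound – single 20 µM dose, 1% DMSO · Times – 45 min room-temperature reaction, 5 min colour, 30 min stabiliser · Technique – Phosphate-binding colour reagent, absorbance read at 630 nm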
DNMT1 interf DR = beacon fluorescence artifact, dose response counter-screen; shares compounds with DNMT1 inh; molecular beacon fluorescence, spectral interference counter-screen; IC50, µM; 200 tested, under 10 active; call rule not given here
DNMT1 confirm = DNMT1 inhibition confirmation, single concentration | shares compounds with DNMT1 inh | DNMT1 molecular beacon HinP1I cleavage, fluorescence | inhibition, % at 10 µM | 8% of 2,300 active;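 active = average inhibition of at least 30% in the single-concentration confirmation test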
DNMT1 interf = beacon fluorescence artifact counter-screen; AID 602387; DNMT1 molecular beacon spectral interference counterscreen, fluorescence 485/520; 1% of 2,300 active; activation (fluorescence interference), % at 10 µM; shares compounds with DNMT1 inh;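 active = activation of at least 30% at 10 µM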;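 also: DNMT1 catalytic domain with a HinP1I cleavage step and a FAM/dabcyl DNA beacon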
Numbers stand for hits. An excerpt weighted towards active compounds, which were near 2.4% of everything screened.

O=C1NC[C@H](Cc2ccccc2)N(C[C@@H]2CCCN2C[C@H](Cc2ccc(O)cc2)N2C[C@H](Cc3ccc(O)cc3)N(CCc3ccccc3)C(=O)C2=O)C1=O was read as NadD block inactive, SUMO1 PPI mod inactive and LMPTP inh inactive.
For CCOC(=O)c1c(NC(=O)CSc2nnc(C)o2)sc(C)c1C the results were STEP inh inactive, NadD block inactive, SUMO1 PPI mod inactive, DNMT1 inh 59, LMPTP inh inactive, Scp1 inh inactive, DNMT1 confirm inactive and DNMT1 interf inactive.
`COc1ccc(O)c(C(=O)c2cnn(-c3ccccc3)c2)c1` gave STEP inh inactive, NadD block inactive, SUMO1 PPI mod inactive, DNMT1 inh inactive, LMPTP inh inactive and Scp1 inh inactive.
`CN1CCN(C(=O)CCN2C(=O)c3ccccc3C2=O)CC1` gave STEP inh inactive, NadD block inactive, SUMO1 PPI mod inactive, DNMT1 inh 51, LMPTP inh inactive, Scp1 inh inactive, DNMT1 confirm inactive and DNMT1 interf inactive.
For CC1=C(C(=O)Nc2ccc(C)cc2C)C(c2ccc(Cl)cc2)n2nc(C(=O)OC(C)C)nc2N1 (stereo unspecified) the results were STEP inh inactive, NadD block inactive, SUMO1 PPI mod inactive, DNMT1 inh 57, LMPTP inh inactive, Scp1 inh inactive, DNMT1 confirm inactive and DNMT1 interf inactive.
CC(=O)Nc1ccc(N2C(=O)c3cccc4c(O)ccc(c34)C2=O)cc1 was read as STEP inh inactive, NadD block inactive, SUMO1 PPI mod inactive, DNMT1 inh 51, LMPTP inh inactive, Scp1 inh inactive, DNMT1 confirm 106 and DNMT1 interf 99.
O=C1NN=C(c2ccc(Cl)cc2)CC1c1c[nH]c2ccccc12 (stereo unspecified) was read as STEP inh inactive, NadD block inactive, SUMO1 PPI mod inactive, DNMT1 inh inactive, LMPTP inh inactive and Scp1 inh inactive.
For COc1ccccc1-c1nnc(SCC(=O)N2CCC(C)CC2)o1 the results were STEP inh inactive, NadD block inactive, SUMO1 PPI mod inactive, DNMT1 inh inactive, LMPTP inh inactive and Scp1 inh inactive.
`CCOC(=O)C1=C(C)N=c2s/c(=C/c3ccc(OCC(=O)O)c(OC)c3)c(=O)n2C1c1ccc(Cl)cc1` (stereo unspecified) gave STEP inh inactive, NadD block inactive, SUMO1 PPI mod inactive, DNMT1 inh 58.5, LMPTP inh inactive, Scp1 inh 51.0, DNMT1 interf DR inactive, DNMT1 confirm 58.6 and DNMT1 interf inactive.
Cc1c(NC2=NC3(CCCCC3)Cc3ccccc32)c(=O)n(C)n1-c1ccccc1 was read as STEP inh inactive, NadD block inactive, SUMO1 PPI mod inactive, DNMT1 inh 83, LMPTP inh inactive, Scp1 inh inactive, DNMT1 confirm inactive and DNMT1 interf inactive.
For CCOC(=O)c1c(NC(=O)C2CCCO2)sc(C(=O)OC(C)(C)C)c1C (stereo unspecified) the results were STEP inh inactive, NadD block inactive, SUMO1 PPI mod inactive, DNMT1 inh 50.6, LMPTP inh inactive, Scp1 inh inactive, DNMT1 confirm inactive and DNMT1 interf inactive.
For Cc1ccc2nc(-c3cccc(Br)c3)c(Cc3ccccn3)n2c1 the results were STEP inh inactive, NadD block inactive, SUMO1 PPI mod inactive, DNMT1 inh inactive and LMPTP inh inactive.
`O=C(O)c1ccc(-n2cccc2/C=N\NC(=O)c2cc3cc(Br)ccc3o2)cc1` gave STEP inh inactive, NadD block inactive, SUMO1 PPI mod 84, DNMT1 inh 102, LMPTP inh inactive, Scp1 inh 80, DNMT1 interf DR inactive, DNMT1 confirm 75 and DNMT1 interf inactive.
CCc1c(C2(O)CCCCC2)[nH]c2ccc(C(F)(F)F)cc12 was read as STEP inh inactive, NadD block inactive, SUMO1 PPI mod inactive, DNMT1 inh inactive, LMPTP inh inactive and Scp1 inh inactive.
`C[C@H](CO)N1C[C@H](C)[C@@H](CN(C)Cc2ccc(C(=O)O)cc2)Oc2ccc(NS(C)(=O)=O)cc2C1=O` gave STEP inh inactive, NadD block inactive, SUMO1 PPI mod inactive, DNMT1 inh inactive, LMPTP inh inactive and Scp1 inh inactive.
Oc1cccc(Nc2c3ccccc3nc3ccccc23)c1 was read as STEP inh inactive, NadD block inactive, SUMO1 PPI mod inactive, DNMT1 inh inactive, LMPTP inh inactive and Scp1 inh inactive.
For COc1ccc(OC)c(S(=O)(=O)Nc2cc(OC)c(Cl)cc2OC)c1 the results were STEP inh inactive, NadD block inactive, SUMO1 PPI mod inactive, DNMT1 inh 69, LMPTP inh inactive, Scp1 inh inactive, DNMT1 confirm inactive and DNMT1 interf inactive.
Screening O=C(O)CCc1ccc(S(=O)(=O)Nc2cc(C(F)(F)F)ccc2N2CCCC2)cc1 returned STEP inh inactive, NadD block inactive, SUMO1 PPI mod inactive, DNMT1 inh 53, LMPTP inh inactive, Scp1 inh inactive, DNMT1 interf DR inactive, DNMT1 confirm 76 and DNMT1 interf inactive.
`Cc1nn(CCCC(=O)NCc2ccc(Cl)cc2)c(C)c1[N+](=O)[O-]` gave STEP inh inactive, NadD block inactive, SUMO1 PPI mod inactive, DNMT1 inh 69, LMPTP inh inactive, Scp1 inh inactive, DNMT1 confirm inactive and DNMT1 interf inactive.
Screening O=S1(=O)CCOCCCN1Cc1ccccc1Br returned STEP inh inactive, NadD block inactive, SUMO1 PPI mod inactive, DNMT1 inh inactive, LMPTP inh inactive and Scp1 inh inactive.
For CN(C)S(=O)(=O)N(CC(=O)N(Cc1ccccc1)Cc1ccccc1)c1ccccc1 the results were STEP inh inactive, NadD block inactive, SUMO1 PPI mod inactive, DNMT1 inh 56, LMPTP inh inactive, Scp1 inh inactive, DNMT1 confirm inactive and DNMT1 interf inactive.
Screening COc1ccc(CC(O)COS(N)(=O)=O)cc1 (stereo unspecified) returned STEP inh inactive, NadD block inactive, SUMO1 PPI mod inactive, DNMT1 inh inactive, LMPTP inh inactive and Scp1 inh inactive.
For CCN=C1NN=C(c2cc(C)n(CCc3ccccc3)c2C)CS1 the results were STEP inh inactive, NadD block inactive, SUMO1 PPI mod inactive, DNMT1 inh inactive, LMPTP inh inactive and Scp1 inh inactive.
`CCN(Cc1ccccc1)C1CCN(Cc2ccc(SC)cc2)CC1` gave STEP inh inactive, NadD block inactive, SUMO1 PPI mod inactive, DNMT1 inh inactive, LMPTP inh inactive and Scp1 inh inactive.

Screens from PubChem BioAssay.
